Source: ChEMBL document CHEMBL3774312, “5-Substituted 3-isopropyl-7-[4-(2-pyridyl)benzyl]amino-1(2)H-pyrazolo[4,3-d]pyrimidines with anti-proliferative activity as potent and selective inhibitors of cyclin-dependent kinases” (Eur J Med Chem, 2016)
Activity calls are given as the source filed them. The calls are words filed in the database; no cut-off is given here.

What was measured:
[1] = molecular target: Cyclin-dependent kinase 4 (Homo sapiens, UniProt P11802); experiment: Inhibition of CDK4 (unknown origin)
[2] = molecular target: Calcium/calmodulin-dependent protein kinase kinase 2 (Homo sapiens) (UniProt Q96RR4); experiment: Inhibition of recombinant CAMKKB (unknown origin) assessed as residual activity at 1 uM relative to control
[3] = molecular target: Serine/threonine-protein kinase PAK 4 (Homo sapiens) (UniProt O96013); experiment: Inhibition of recombinant PAK4 (unknown origin) assessed as residual activity at 1 uM relative to control
[4] = molecular target: Ribosomal protein S6 kinase alpha-1 (Homo sapiens) (UniProt Q15418); experiment: Inhibition of recombinant RSK1 (unknown origin) assessed as residual activity at 1 uM relative to control
K562 = experiment: Cytotoxicity against human K562 cells assessed as reduction in cell viability after 72 hrs by calcein AM staining based fluorescence assay; type: functional; settings: K562, 72 h
In short: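 Cells were grown in DMEM with 10% FBS, penicillin and streptomycin at 37 °C in 5% CO2. Three doses were tested in triplicate for 72 h.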

[5] = molecular target: Cyclin-dependent kinase 7 (Homo sapiens, UniProt P50613); experiment: Inhibition of CDK7 (unknown origin)
[6] = Cell cycle arrest in BrdU pulse-labelled human HCT116 cells assessed as decrease in cells at S phase at 125 to 500 nM after 24 hrs by propidium iodide staining based flow cytometry; type: functional; settings: HCT-116
[7] = Cell cycle arrest in BrdU pulse-labelled human HCT116 cells assessed as accumulation at late S phase at 125 to 500 nM after 24 hrs by propidium iodide staining based flow cytometry; type: functional; settings: HCT-116
[8] = Cell cycle arrest in BrdU pulse-labelled human HCT116 cells assessed as accumulation at late G2/M phase at 125 to 500 nM after 24 hrs by propidium iodide staining based flow cytometry; type: functional; settings: HCT-116
HCT-116 [9] = experiment: Induction of apoptosis in human HCT116 cells assessed as decrease in MCL-1 expression incubated for 24 hrs by immunoblotting analysis; type: functional, cell-based
In short: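 HCT-116 cells were treated with different doses for 24 h and harvested into Laemmli buffer. Proteins were separated by SDS-PAGE and blotted to nitrocellulose. Membranes were probed overnight with primary antibodies (anti-PARP F-2, anti-Mcl-1 S-19, anti-p53 DO-1), then with peroxidase secondaries. Bands were detected by ECL with a CCD camera, with tubulin as loading control.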

HCT-116 [10] = experiment: Induction of apoptosis in human HCT116 cells assessed as caspase3 activation using Ac-DEVD-AMC as substrate preincubated for 24 hrs followed by substrate addition measured after 3 hrs by fluorescence assay; type: functional, cell-based
HCT-116 [11] = experiment: Induction of apoptosis in human HCT116 cells assessed as caspase7 activation using Ac-DEVD-AMC as substrate preincubated for 24 hrs followed by substrate addition measured after 3 hrs by fluorescence assay; type: functional, cell-based
G-361 = experiment: Induction of apoptosis in human G361 cells assessed as caspase3 activation using Ac-DEVD-AMC as substrate at 5 times IC50 preincubated for 24 hrs followed by substrate addition measured after 3 hrs by fluorescence assay; type: functional, cell-based
[12] = molecular target: Serine/threonine-protein kinase STK11 (Homo sapiens) (UniProt Q15831); experiment: Inhibition of recombinant LKB1 (unknown origin) assessed as residual activity at 1 uM relative to control
[13] = molecular target: Ephrin type-A receptor 2 (Homo sapiens) (UniProt P29317); experiment: Inhibition of recombinant EPHA2 (unknown origin) assessed as residual activity at 1 uM relative to control
[14] = molecular target: Eukaryotic elongation factor 2 kinase (Homo sapiens) (UniProt O00418); experiment: Inhibition of recombinant EF2K (unknown origin) assessed as residual activity at 1 uM relative to control
[15] = molecular target: Serine/threonine-protein kinase TBK1 (Homo sapiens) (UniProt Q9UHD2); experiment: Inhibition of recombinant TBK1 (unknown origin) assessed as residual activity at 1 uM relative to control
[16] = molecular target: SRSF protein kinase 1 (Homo sapiens) (UniProt Q96SB4); experiment: Inhibition of recombinant SRPK1 (unknown origin) assessed as residual activity at 1 uM relative to control
[17] = molecular target: Ribosomal protein S6 kinase alpha-5 (Homo sapiens) (UniProt O75582); experiment: Inhibition of recombinant MSK1 (unknown origin) assessed as residual activity at 1 uM relative to control
[18] = molecular target: Serine/threonine-protein kinase PLK1 (Homo sapiens) (UniProt P53350); experiment: Inhibition of recombinant PLK1 (unknown origin) assessed as residual activity at 1 uM relative to control
[19] = molecular target: Mitogen-activated protein kinase kinase kinase 11 (Homo sapiens) (UniProt Q16584); experiment: Inhibition of recombinant MLK3 (unknown origin) assessed as residual activity at 1 uM relative to control
[20] = molecular target: Tyrosine-protein kinase BTK (Homo sapiens) (UniProt Q06187); experiment: Inhibition of recombinant BTK (unknown origin) assessed as residual activity at 1 uM relative to control
[21] = molecular target: High affinity nerve growth factor receptor (Homo sapiens) (UniProt P04629); experiment: Inhibition of recombinant TrkA (unknown origin) assessed as residual activity at 1 uM relative to control
[22] = molecular target: MAP/microtubule affinity-regulating kinase 3 (Homo sapiens) (UniProt P27448); experiment: Inhibition of recombinant MARK3 (unknown origin) assessed as residual activity at 1 uM relative to control
[23] = molecular target: Mitogen-activated protein kinase 14 (Homo sapiens) (UniProt Q16539); experiment: Inhibition of recombinant p38alpha MAP kinase (unknown origin) assessed as residual activity at 1 uM relative to control
[24] = molecular target: Mitogen-activated protein kinase kinase kinase 7 (Homo sapiens) (UniProt O43318); experiment: Inhibition of recombinant TAK1 (unknown origin) assessed as residual activity at 1 uM relative to control
[25] = molecular target: Rho-associated protein kinase 2 (Homo sapiens) (UniProt O75116); experiment: Inhibition of recombinant ROCK2 (unknown origin) assessed as residual activity at 1 uM relative to control
[26] = molecular target: Insulin-like growth factor 1 receptor (Homo sapiens) (UniProt P08069); experiment: Inhibition of recombinant IGF1R (unknown origin) assessed as residual activity at 1 uM relative to control
[27] = molecular target: Interleukin-1 receptor-associated kinase 4 (Homo sapiens) (UniProt Q9NWZ3); experiment: Inhibition of recombinant IRAK4 (unknown origin) assessed as residual activity at 1 uM relative to control
[28] = molecular target: Serine/threonine-protein kinase Sgk1 (Homo sapiens) (UniProt O00141); experiment: Inhibition of recombinant SGK1 (unknown origin) assessed as residual activity at 1 uM relative to control
[29] = molecular target: Vascular endothelial growth factor receptor (Homo sapiens) (UniProt P17948+P35916+P35968); experiment: Inhibition of recombinant VEGFR (unknown origin) assessed as residual activity at 1 uM relative to control; type: protein assay
[30] = molecular target: Tyrosine-protein kinase SYK (Homo sapiens) (UniProt P43405); experiment: Inhibition of recombinant SYK (unknown origin) assessed as residual activity at 1 uM relative to control
MCF7 = experiment: Cell cycle arrest in BrdU pulse-labelled human MCF7 cells assessed as accumulation at late S phase at 8 to 250 nM after 24 hrs by propidium iodide staining based flow cytometry; type: functional

Chain of Serine/threonine-protein kinase PAK 4 (Homo sapiens) (O96013 whole entry, looked up): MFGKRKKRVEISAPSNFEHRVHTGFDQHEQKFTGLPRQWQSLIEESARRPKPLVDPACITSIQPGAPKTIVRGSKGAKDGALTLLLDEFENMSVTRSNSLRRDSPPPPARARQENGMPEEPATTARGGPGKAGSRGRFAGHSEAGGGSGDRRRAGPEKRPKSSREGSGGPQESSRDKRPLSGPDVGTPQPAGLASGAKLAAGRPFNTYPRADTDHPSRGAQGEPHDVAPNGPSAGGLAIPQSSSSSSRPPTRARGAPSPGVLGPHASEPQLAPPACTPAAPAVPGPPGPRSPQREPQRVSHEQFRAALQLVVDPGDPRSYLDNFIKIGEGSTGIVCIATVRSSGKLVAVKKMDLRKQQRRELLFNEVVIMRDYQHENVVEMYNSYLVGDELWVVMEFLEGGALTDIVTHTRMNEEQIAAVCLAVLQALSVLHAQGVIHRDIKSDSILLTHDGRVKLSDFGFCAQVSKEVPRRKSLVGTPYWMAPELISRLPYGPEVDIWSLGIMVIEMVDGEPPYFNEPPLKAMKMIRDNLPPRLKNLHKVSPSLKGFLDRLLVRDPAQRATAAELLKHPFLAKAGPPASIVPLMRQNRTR
Chain of Vascular endothelial growth factor receptor (Homo sapiens) (P17948 whole entry, looked up): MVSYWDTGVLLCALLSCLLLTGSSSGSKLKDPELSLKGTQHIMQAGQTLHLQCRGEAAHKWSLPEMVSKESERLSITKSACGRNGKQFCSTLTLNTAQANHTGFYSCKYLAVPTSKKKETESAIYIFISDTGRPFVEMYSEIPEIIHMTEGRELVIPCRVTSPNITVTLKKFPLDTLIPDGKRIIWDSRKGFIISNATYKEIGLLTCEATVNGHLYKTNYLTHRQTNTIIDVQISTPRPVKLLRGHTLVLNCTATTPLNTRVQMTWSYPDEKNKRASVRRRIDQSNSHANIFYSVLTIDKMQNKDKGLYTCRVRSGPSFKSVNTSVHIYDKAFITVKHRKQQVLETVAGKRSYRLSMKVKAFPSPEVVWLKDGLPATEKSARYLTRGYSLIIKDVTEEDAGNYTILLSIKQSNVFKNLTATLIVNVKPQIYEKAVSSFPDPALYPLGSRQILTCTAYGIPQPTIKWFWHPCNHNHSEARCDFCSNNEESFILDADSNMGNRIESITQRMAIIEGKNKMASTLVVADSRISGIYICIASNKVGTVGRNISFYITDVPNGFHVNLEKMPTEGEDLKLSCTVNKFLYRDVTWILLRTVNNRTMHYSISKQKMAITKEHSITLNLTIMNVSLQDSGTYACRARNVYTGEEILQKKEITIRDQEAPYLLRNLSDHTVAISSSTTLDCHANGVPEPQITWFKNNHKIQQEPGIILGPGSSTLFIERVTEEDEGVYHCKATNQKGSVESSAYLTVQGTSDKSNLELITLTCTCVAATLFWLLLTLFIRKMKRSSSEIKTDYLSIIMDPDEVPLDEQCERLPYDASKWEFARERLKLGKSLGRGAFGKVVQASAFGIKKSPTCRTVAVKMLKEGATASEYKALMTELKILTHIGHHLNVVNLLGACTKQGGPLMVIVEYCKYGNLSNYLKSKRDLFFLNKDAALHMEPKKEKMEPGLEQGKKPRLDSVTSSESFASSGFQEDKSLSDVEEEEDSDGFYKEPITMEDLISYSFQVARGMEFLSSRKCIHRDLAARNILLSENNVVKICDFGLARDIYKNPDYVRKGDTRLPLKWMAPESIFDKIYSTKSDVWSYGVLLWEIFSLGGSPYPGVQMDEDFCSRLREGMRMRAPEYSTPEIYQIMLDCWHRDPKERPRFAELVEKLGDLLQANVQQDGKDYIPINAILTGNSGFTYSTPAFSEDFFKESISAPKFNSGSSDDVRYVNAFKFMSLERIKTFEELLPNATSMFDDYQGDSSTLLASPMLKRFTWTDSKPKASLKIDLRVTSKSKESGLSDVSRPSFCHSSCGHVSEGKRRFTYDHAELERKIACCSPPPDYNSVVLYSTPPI
Chain of Vascular endothelial growth factor receptor (Homo sapiens) (P35916 whole entry, looked up): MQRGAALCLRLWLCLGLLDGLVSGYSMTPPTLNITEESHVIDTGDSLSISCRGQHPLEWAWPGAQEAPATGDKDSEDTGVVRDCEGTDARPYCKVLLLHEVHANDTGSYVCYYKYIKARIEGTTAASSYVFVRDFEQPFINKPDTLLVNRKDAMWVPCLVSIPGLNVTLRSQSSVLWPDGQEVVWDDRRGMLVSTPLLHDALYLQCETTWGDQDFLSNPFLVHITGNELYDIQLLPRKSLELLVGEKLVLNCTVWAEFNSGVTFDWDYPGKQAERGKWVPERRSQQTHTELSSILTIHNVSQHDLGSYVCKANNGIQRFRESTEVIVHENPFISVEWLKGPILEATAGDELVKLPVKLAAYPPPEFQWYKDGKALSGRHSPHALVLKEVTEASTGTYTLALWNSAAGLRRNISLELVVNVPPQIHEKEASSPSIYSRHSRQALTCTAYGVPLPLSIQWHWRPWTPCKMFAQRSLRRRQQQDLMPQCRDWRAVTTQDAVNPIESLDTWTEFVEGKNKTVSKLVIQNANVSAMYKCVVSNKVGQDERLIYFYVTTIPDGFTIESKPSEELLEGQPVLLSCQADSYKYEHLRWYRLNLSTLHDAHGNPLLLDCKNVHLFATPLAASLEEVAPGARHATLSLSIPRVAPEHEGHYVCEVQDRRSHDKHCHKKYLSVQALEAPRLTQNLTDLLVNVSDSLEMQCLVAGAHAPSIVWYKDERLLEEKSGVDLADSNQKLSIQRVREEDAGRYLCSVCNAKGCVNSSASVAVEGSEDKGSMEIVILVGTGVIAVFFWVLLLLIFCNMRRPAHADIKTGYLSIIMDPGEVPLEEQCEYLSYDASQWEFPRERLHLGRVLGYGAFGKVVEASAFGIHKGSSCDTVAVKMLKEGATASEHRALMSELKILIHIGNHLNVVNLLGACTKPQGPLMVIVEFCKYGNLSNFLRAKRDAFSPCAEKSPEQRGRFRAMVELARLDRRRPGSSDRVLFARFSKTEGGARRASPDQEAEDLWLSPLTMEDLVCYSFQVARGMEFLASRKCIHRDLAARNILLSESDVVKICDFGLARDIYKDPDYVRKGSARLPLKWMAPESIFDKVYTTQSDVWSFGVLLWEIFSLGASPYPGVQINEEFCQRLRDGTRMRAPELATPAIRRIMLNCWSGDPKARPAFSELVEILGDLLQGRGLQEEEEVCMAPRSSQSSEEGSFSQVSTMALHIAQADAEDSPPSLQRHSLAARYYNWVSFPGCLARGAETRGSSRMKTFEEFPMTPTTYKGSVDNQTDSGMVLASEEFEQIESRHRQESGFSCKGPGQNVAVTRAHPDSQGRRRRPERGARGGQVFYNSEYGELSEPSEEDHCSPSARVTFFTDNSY
Chain of Vascular endothelial growth factor receptor (Homo sapiens) (P35968 whole entry, looked up): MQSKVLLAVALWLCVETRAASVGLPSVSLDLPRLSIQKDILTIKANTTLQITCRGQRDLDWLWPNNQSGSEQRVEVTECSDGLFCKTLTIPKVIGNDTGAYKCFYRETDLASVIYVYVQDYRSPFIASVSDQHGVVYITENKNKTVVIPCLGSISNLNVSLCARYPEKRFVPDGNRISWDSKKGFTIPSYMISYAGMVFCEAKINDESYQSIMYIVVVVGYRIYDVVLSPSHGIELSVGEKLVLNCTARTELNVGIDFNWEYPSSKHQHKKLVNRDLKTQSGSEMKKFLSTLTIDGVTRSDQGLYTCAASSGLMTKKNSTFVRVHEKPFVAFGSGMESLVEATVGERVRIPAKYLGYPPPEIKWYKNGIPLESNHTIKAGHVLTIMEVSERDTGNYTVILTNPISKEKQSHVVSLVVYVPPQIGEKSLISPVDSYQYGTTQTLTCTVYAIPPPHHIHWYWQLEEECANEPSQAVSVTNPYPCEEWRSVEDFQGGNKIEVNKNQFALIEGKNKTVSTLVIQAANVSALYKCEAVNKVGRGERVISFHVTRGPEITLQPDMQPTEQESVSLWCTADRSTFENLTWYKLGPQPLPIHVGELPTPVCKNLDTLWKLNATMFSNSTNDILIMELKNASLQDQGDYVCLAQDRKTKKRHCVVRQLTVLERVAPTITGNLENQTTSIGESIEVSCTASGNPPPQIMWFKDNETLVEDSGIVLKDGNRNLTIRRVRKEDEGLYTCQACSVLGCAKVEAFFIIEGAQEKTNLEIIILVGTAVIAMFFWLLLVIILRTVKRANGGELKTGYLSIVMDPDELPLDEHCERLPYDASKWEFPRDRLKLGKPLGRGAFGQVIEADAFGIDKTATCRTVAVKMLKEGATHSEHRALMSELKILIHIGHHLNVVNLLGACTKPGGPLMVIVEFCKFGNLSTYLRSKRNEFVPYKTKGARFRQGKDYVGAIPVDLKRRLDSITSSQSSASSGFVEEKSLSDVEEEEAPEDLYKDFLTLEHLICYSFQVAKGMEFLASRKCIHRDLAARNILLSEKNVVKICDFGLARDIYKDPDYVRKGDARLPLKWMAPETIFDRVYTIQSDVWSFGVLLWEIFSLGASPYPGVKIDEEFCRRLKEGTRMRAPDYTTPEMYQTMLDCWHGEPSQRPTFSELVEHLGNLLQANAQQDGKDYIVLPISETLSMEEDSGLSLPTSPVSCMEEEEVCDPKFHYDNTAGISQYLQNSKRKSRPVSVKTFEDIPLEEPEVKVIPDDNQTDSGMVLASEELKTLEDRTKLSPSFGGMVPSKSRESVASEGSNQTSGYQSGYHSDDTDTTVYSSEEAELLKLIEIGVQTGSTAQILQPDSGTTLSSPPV
Chain of Interleukin-1 receptor-associated kinase 4 (Homo sapiens) (Q9NWZ3 whole entry): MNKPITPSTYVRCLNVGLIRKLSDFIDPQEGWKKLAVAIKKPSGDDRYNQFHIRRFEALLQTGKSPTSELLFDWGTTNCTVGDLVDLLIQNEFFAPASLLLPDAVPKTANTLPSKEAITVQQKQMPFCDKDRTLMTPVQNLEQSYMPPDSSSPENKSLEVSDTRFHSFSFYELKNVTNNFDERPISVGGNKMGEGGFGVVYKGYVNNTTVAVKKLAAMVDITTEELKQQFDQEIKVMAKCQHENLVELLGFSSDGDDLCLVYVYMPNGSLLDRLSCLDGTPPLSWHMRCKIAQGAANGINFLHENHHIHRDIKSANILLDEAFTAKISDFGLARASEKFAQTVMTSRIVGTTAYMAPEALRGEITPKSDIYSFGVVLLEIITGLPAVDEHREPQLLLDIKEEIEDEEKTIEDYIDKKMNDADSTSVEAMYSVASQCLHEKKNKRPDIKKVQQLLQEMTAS

- IC50 [1]: > 2000 nM
- Activity [2]: 49%
- Activity [3]: 69%
- Activity [4]: 77%
- IC50 [5]: 2780 nM
- Activity [12]: 82%
- Activity [13]: 92%
- Activity [14]: 92%
- Activity [15]: 92%
- Activity [16]: 95%
- Activity [17]: 97%
- Activity [18]: 97%
- Activity [19]: 98%
- Activity [20]: > 100%
- Activity [21]: > 100%
- Activity [22]: > 100%
- Activity [23]: > 100%
- Activity [24]: > 100%
- Activity [25]: > 100%
- Activity [26]: > 100%
- Activity [27]: > 100%
- Activity [28]: > 100%
- Activity [29]: > 100%
- Activity [30]: > 100%
Structure (SMILES): CC(O)CNc1nc(NCc2ccc(-c3ccccn3)cc2)c2[nH]nc(C(C)C)c2n1 (stereo not drawn)
- IC50 (K562): 57 nM
- Activity [6]: Active
- Activity [7]: Active
- Activity [8]: Active
- Activity (HCT-116 [9]): Dose-dependent effect
- Activity (HCT-116 [10]): Dose-dependent effect
- Activity (HCT-116 [11]): Dose-dependent effect
- Activity (G-361): Active
- Activity (MCF7): Active
